Source: ChEMBL document CHEMBL1136605, “Synthesis and biological activities of novel beta-carbolines as PDE5 inhibitors” (Bioorg Med Chem Lett, 2003)

What was measured:
[1] = molecular target: Phosphodiesterase 2 and 5 (PDE2 and PDE5) (Homo sapiens) (UniProt O76074+O00408); assay: Relative inhibition of PDE2 and PDE5 from human corpus cavernosum; assay type: protein assay
In short: (§1)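 Ratio of inhibition of a second human PDE to that of PDE5 from corpus cavernosum. PDE2 was from corpus cavernosum and PDE6 from retinal cone. Compounds were diluted in DMSO to 2% DMSO final. Ki was determined for each enzyme.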

Homo sapiens = species on record: Homo sapiens; assay: Relative inhibition of PDE6 from human retinal cone and PDE5 from human corpus cavernosum; in short: as §1
[2] = molecular target: T1, cGMP-specific 3',5'-cyclic phosphodiesterase (Homo sapiens, UniProt O76074); assay: Inhibitory activity against PDE5 from human corpus cavernosum
[3] = molecular target: T1, cGMP-specific 3',5'-cyclic phosphodiesterase; assay: Inhibition of PDE5 (Phosphodiesterase) from human corpus cavernosum
In short: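 Enzyme was PDE5 from human corpus cavernosum. Compounds were serially diluted in 100% DMSO and added to assay buffer at 2% DMSO final. […] Ki was derived, with IC50 instead for a few compounds. Values are means of three experiments.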

Canis familiaris = assay: In vivo increased intracavernosal pressure in dogs after intravenous dose; assay type: functional, Canis lupus familiaris
In short: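 Ascending intravenous doses given at 40-min intervals after control responses were established. Intracavernosal pressure (ICP) was evoked 15 min after each dose by pelvic nerve electrical stimulation at the same setting. Effect was taken as the ICP area under the curve at each stimulation minus the control-response AUC.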

SMILES | Ki [2] | other results
Cc1ncc(-c2cnc(N3CCc4c([nH]c5ccccc45)C3c3ccc4c(c3)CCO4)nc2)n1C (stereo not given) |  | Selectivity [1]: > 4000; Selectivity (Homo sapiens): 187
CS(=O)(=O)c1ccc(-c2cnc(N3CCc4c([nH]c5ccccc45)C3c3ccc4c(c3)OCO4)nc2)c([N+](=O)[O-])c1 (stereo not given) | 132 nM | 
c1ccc2c3c([nH]c2c1)C(c1ccc2c(c1)CCO2)N(c1ncc(-c2ccc(OCCN4CCCC4)cc2)cn1)CC3 (stereo not given) | > 1000 nM | 
COc1ccc(-c2cnc(N3CCc4c([nH]c5ccccc45)C3c3ccc4c(c3)OCO4)nc2)cc1 (stereo in doubt; 8a) | 246 nM | 
FC(F)(F)c1cccc(-c2ccc(CN3CCc4c([nH]c5ccccc45)C3c3ccc4c(c3)OCO4)o2)c1 (stereo not given) | 850 nM | 
O=C(c1ccc(-c2ccc(Cl)cc2[N+](=O)[O-])o1)N1CCc2c([nH]c3ccccc23)[C@@H]1c1ccc2c(c1)OCO2 |  | IC50 [3]: > 10000 nM
COc1ccc(-c2cnc(N3CC(O)c4c([nH]c5ccccc45)C3c3ccc4c(c3)OCO4)nc2)cc1OC (stereo not given) | > 100 nM | 
Clc1ccc(-c2cnc(N3CCc4c([nH]c5ccccc45)C3c3ccc4c(c3)OCO4)nc2)cc1 (stereo not given) | 126 nM | 
COc1ccc(-c2cnc(N3CCc4c([nH]c5ccccc45)C3c3ccc4c(c3)CCO4)nc2)cc1 (stereo in doubt; 8f) | 189 nM | 
O=C(c1ccc(-c2ccc(Cl)cc2[N+](=O)[O-])o1)N1CCc2c([nH]c3ccccc23)[C@H]1c1ccc2c(c1)OCO2 |  | IC50 [3]: 67 nM
Cc1ccc(-c2cnc(N3CCc4c([nH]c5ccccc45)C3c3ccc4c(c3)OCO4)nc2)cc1 (stereo not given) | 543 nM | 
COc1ccc(-c2cnc(N3CCc4c([nH]c5ccccc45)C3c3ccc(OC)c(OC)c3)nc2)cc1 (stereo not given) | > 10000 nM | 
COc1ccc(-c2cnc(N3CC(=O)c4c([nH]c5ccccc45)C3c3ccc4c(c3)OCO4)nc2)cc1OC (stereo not given) |  | Selectivity [1]: 23000; Selectivity (Homo sapiens): 4
O=C(c1ccc(-c2ccc(Cl)cc2[N+](=O)[O-])o1)N1CCc2c([nH]c3ccccc23)C1c1ccc2c(c1)OCO2 (stereo not given) |  | IC50 [3]: 105 nM
Oc1ccc(-c2cnc(N3CCc4c([nH]c5ccccc45)C3c3ccc4c(c3)CCO4)nc2)cc1 (stereo not given) | 154 nM | 
COc1ccc(-c2cnc(N3CC(=O)c4c([nH]c5ccccc45)C3c3ccc4c(c3)OCO4)nc2)cc1 (stereo not given) | 18 nM | ED50 (Canis familiaris): 0.173 mg/kg
O=C(O)CCCC(=O)Nc1cccc(-c2ccc(C(=O)N3CCc4c([nH]c5ccccc45)C3c3ccc4c(c3)OCO4)o2)c1 (stereo not given) |  | IC50 [3]: 95 nM
CCCc1nn(C)c2c(=O)[nH]c(-c3cc(S(=O)(=O)N4CCN(C)CC4)ccc3OCC)nc12 |  | ED50 (Canis familiaris): 0.0051 mg/kg
O=C(c1ccc(-c2ccccc2)o1)N1CCc2c([nH]c3ccccc23)C1c1ccc2c(c1)OCO2 (stereo not given) |  | IC50 [3]: 750 nM
O=C(O)CCCC(=O)Nc1ccc(-c2ccc(C(=O)N3CCc4c([nH]c5ccccc45)C3c3ccc4c(c3)OCO4)o2)cc1 (stereo not given) |  | IC50 [3]: 100 nM
COc1ccc(-c2cnc(N3CCc4c([nH]c5ccccc45)C3c3ccc4c(c3)CCO4)nc2)cc1 (stereo in doubt; 15f) | 188 nM | 
COc1ccc(-c2cnc(N3CCc4c([nH]c5ccccc45)C3c3ccc4c(c3)OCO4)nc2)cc1 (stereo in doubt; 15a) | 246 nM | 

Now from value to molecule, other results behind:

Ki [2] | SMILES | other results
8.11 nM | CN1CCN(C(=O)c2ccc(-c3ccc(C(=O)N4CCc5c([nH]c6ccccc56)C4c4ccc5c(c4)CCO5)o3)cc2)CC1 (stereo not given) | Selectivity [1]: > 10000; Selectivity (Homo sapiens): 119
126 nM | O=C(c1ccc(-c2cccc(C(F)(F)F)c2)o1)N1CCc2c([nH]c3ccccc23)C1c1ccc2c(c1)OCO2 (stereo not given) | 
130 nM | O=C(c1ccc(-c2cccc([N+](=O)[O-])c2)o1)N1CCc2c([nH]c3ccccc23)C1c1ccc2c(c1)OCO2 (stereo not given) | 
123 nM | Nc1ccc(-c2ccc(C(=O)N3CCc4c([nH]c5ccccc45)C3c3ccc4c(c3)OCO4)o2)cc1 (stereo not given) | 
179 nM | Nc1cccc(-c2ccc(C(=O)N3CCc4c([nH]c5ccccc45)C3c3ccc4c(c3)OCO4)o2)c1 (stereo not given) | 
50.6 nM | CC(=O)Nc1cccc(-c2ccc(C(=O)N3CCc4c([nH]c5ccccc45)C3c3ccc4c(c3)OCO4)o2)c1 (stereo not given) | 
32.3 nM | O=C(c1ccc(-c2ccccn2)o1)N1CCc2c([nH]c3ccccc23)C1c1ccc2c(c1)CCO2 (stereo not given) | Selectivity [1]: 308; Selectivity (Homo sapiens): 32
219 nM | O=C(c1ccc(-c2ccccc2[N+](=O)[O-])o1)N1CCc2c([nH]c3ccccc23)C1c1ccc2c(c1)OCO2 (stereo not given) | 
64.2 nM | CC(=O)Nc1ccc(-c2ccc(C(=O)N3CCc4c([nH]c5ccccc45)C3c3ccc4c(c3)OCO4)o2)cc1 (stereo not given) | 
77.5 nM | O=C(c1ccc(-c2ccc([N+](=O)[O-])cc2)o1)N1CCc2c([nH]c3ccccc23)C1c1ccc2c(c1)OCO2 (stereo not given) | 
> 5000 nM | O=C(c1ccc(-c2cccc([N+](=O)[O-])c2)o1)N1CCc2c(sc3ccccc23)C1c1ccc2c(c1)OCO2 (stereo not given) | 
